Values after ≈ are worked out from the molar mass of the structure shown.
Tests used:
Type in all cases: functional
Candida albicans [1] = assay: Ratio of MIC50 for Candida albicans 5674 to MIC50 for tac1/tac1 deficient Candida albicans SZY31
Outline: (§1)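 Ratios use MIC50s from the YPD liquid microtiter assay (48 h, 30°C, OD620 growth relative to drug-free control). MIC50 is the first concentration giving a 50% growth reduction, as the mean of three independent experiments in duplicate. The MIC50 of one strain is divided by that of the other.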

Candida albicans [2] = assay: Antifungal activity against cdr2/cdr2 deficient Candida albicans STY7 after 48 hrs; conditions: STY7, 48 h
Outline: (§2)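 Liquid microtiter broth assay in YPD, cells incubated 48 h at 30°C with drug (e.g. FLC 0.2–200 µg/ml; KTC 0.001–1.2 µg/ml). Growth read as OD620 and expressed relative to drug-free growth of the same strain. MIC50 taken as the first concentration reducing growth by 50%. Mean of three independent experiments, each in duplicate.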

Candida albicans [3] = assay: Antifungal activity against azole-susceptible Candida albicans 5457 after 48 hrs; conditions: Candida albicans, 5457, 48 h; outline: as §2
Candida albicans [4] = assay: Antifungal activity against tac1/tac1 deficient Candida albicans SZY31 after 48 hrs; conditions: SZY31, 48 h; outline: as §2
Candida albicans [5] = assay: Antifungal activity against cdr1/cdr1 deficient Candida albicans STY19 after 48 hrs; conditions: STY19, 48 h; outline: as §2
Candida albicans [6] = assay: Ratio of MIC50 for cdr1/cdr1 deficient Candida albicans STY19 to MIC50 for cdr1/cdr1/cdr2/cdr2 deficient Candida albicans STY31; outline: as §1
Candida albicans [7] = assay: Antifungal activity against azole-resistant Candida albicans 5674 after 48 hrs; conditions: Candida albicans, 5674, 48 h; outline: as §2
Candida albicans [8] = assay: Antifungal activity against cdr1/cdr1/cdr2/cdr2 deficient Candida albicans STY31 after 48 hrs; conditions: STY31, 48 h; outline: as §2
Candida albicans [9] = assay: Ratio of MIC50 for Candida albicans 5674 to MIC50 for cdr2/cdr2 deficient Candida albicans STY7; outline: as §1
Candida albicans [10] = assay: Ratio of MIC50 for Candida albicans 5674 to MIC50 for cdr1/cdr1 deficient Candida albicans STY19; outline: as §1
Candida albicans [11] = assay: Ratio of MIC50 for Candida albicans 5674 to MIC50 for cdr1/cdr1/cdr2/cdr2 deficient Candida albicans STY31; outline: as §1
Candida albicans [12] = assay: Antifungal activity against Candida albicans STY47 expressing cdr2 gene after 48 hrs; conditions: STY47, 48 h; outline: as §2
Candida albicans [13] = assay: Ratio of MIC50 for Candida albicans 5674 to MIC50 for Candida albicans STY47 expressing cdr2 gene; outline: as §1

| Structure (SMILES) | Ratio (Candida albicans [1]) | MIC50 (Candida albicans [2]) [µg/mL] | MIC50 (Candida albicans [3]) [µg/mL] | MIC50 (Candida albicans [4]) [µg/mL] | MIC50 (Candida albicans [5]) [µg/mL] | Ratio (Candida albicans [6]) | MIC50 (Candida albicans [7]) [µg/mL] | MIC50 (Candida albicans [8]) [µg/mL] | Ratio (Candida albicans [9]) | Ratio (Candida albicans [10]) | Ratio (Candida albicans [11]) | MIC50 (Candida albicans [12]) [µg/mL] | Ratio (Candida albicans [13]) |
| --- | --- | --- | --- | --- | --- | --- | --- | --- | --- | --- | --- | --- | --- |
| OCCN1CCN(CCCN2c3ccccc3Sc3ccc(C(F)(F)F)cc32)CC1 [FLUPHENAZINE] | 2 | 75 (≈ 171 µM) | 75 (≈ 171 µM) | 38 (≈ 86.9 µM) | 50 (≈ 114 µM) | 2 | 75 (≈ 171 µM) | 25 (≈ 57.1 µM) | 1 | 1.5 | – | – | – |
| CC/N=c1\cc2oc3cc(NCC)c(C)cc3c(-c3ccccc3C(=O)OCC)c-2cc1C.Cl [RHODAMINE 6G HYDROCHLORIDE] | – | 16 | 8 | 2 | 8 | – | 16 | 8 | – | – | – | – | – |
| CCC(C)n1ncn(-c2ccc(N3CCN(c4ccc(OCC5COC(Cn6cncn6)(c6ccc(Cl)cc6Cl)O5)cc4)CC3)cc2)c1=O (stereo unspecified) [ITRACONAZOLE] | – | 0.2 (≈ 0.283 µM) | 0.0125 (≈ 0.0177 µM) | 0.0063 (≈ 0.00893 µM) | 0.025 (≈ 0.0354 µM) | – | 0.2 (≈ 0.283 µM) | 0.0004 (≈ 0.000567 µM) | 1 | 8 | 500 | – | – |
| OC(Cn1cncn1)(Cn1cncn1)c1ccc(F)cc1F [FLUCONAZOLE] | – | 100 (≈ 327 µM) | 3.1 (≈ 10.1 µM) | 6.2 (≈ 20.2 µM) | 25 (≈ 81.6 µM) | – | 150 (≈ 490 µM) | 0.4 (≈ 1.31 µM) | 1.5 | 6 | 375 | 6.3 (≈ 20.6 µM) | 16 |
| C[C@@H]1[C@H](O)[C@@H](C)/C=C/C=C/C=C/C=C/C=C/C=C/C=C/[C@H](O[C@@H]2O[C@H](C)[C@@H](O)[C@H](N)[C@@H]2O)C[C@@H]2O[C@](O)(C[C@@H](O)C[C@@H](O)[C@H](O)CC[C@@H](O)C[C@@H](O)CC(=O)O[C@H]1C)C[C@H](O)[C@H]2C(=O)O [AMPHOTERICIN B] | – | 2 (≈ 2.16 µM) | 1 (≈ 1.08 µM) | 1 (≈ 1.08 µM) | 2 (≈ 2.16 µM) | – | 2 (≈ 2.16 µM) | 2 (≈ 2.16 µM) | – | – | – | – | – |
| CC(=O)N1CCN(c2ccc(OCC3COC(Cn4ccnc4)(c4ccc(Cl)cc4Cl)O3)cc2)CC1 (stereo unspecified) [KETOCONAZOLE] | – | 0.4 (≈ 0.753 µM) | 0.018 (≈ 0.0339 µM) | 0.009 (≈ 0.0169 µM) | 0.15 (≈ 0.282 µM) | – | 0.6 (≈ 1.13 µM) | 0.002 (≈ 0.00376 µM) | 1.5 | 4 | 300 | – | – |

Reference: ChEMBL document CHEMBL1649166, “Relative contributions of the Candida albicans ABC transporters Cdr1p and Cdr2p to clinical azole resistance” (2009)
